Screens as filed in PubChem.
SENP8 block-1: blocks the human protease SENP8; inhibition, % at 10 µM; AID 2540; Q96LD8; 330,000 tested, 1.2% active; purified SENP8, Z-RLRGG-aminoluciferin cleavage, luminescence; in the data active means inhibition above about 50%
SENP7 inh: inhibitors of human SENP7 protease. inhibition, % at 5 µM. AID 434973. recombinant SENP7, Z-RLRGG-aminoluciferin luminescence, 40 min. 330,000 tested, 1.5% active;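 active means inhibition above about 50% at the single test dose, limit read from the data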;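 further: plate controls were DMSO with enzyme for no effect and no enzyme buffer wells for full effect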
Target sequence (Q9BQF6 706-1050 limits assumed): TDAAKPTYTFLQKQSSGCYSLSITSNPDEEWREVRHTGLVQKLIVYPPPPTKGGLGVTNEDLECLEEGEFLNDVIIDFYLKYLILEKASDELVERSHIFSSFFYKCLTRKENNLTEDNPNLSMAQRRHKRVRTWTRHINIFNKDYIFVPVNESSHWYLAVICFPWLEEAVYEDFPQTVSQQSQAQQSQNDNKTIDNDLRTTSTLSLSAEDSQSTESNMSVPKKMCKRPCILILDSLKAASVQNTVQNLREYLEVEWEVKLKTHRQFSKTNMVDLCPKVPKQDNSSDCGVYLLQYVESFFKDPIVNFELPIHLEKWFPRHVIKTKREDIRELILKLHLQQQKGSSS
SENP6 inh: inhibitors of human SENP6 protease. Q9GZR1. Recombinant SENP6 catalytic domain, aminoluciferin luminescence. inhibition, % at 10 µM. 330,000 tested, 1.8% active. AID 2599;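 active means inhibition above about 50% at the single tested dose, limit read from the data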;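 further: plate controls were DMSO wells with enzyme for no effect and DMSO wells lacking enzyme for full effect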
SENP8 block-2: inhibitors of human SENP8 protease. Q96LD8. recombinant SENP8, Nedd8 substrate fluorescence. inhibition, % at 20 µM. 360,000 tested, 0.64% active; in the data active means inhibition mostly above about 40%, no sharp cut-off; inactive means mostly below about 27%
SENP1 FRET inh: inhibitors of human SENP1 SUMO protease catalytic domain. AID 624204. 360,000 tested, 0.21% active. recombinant SENP1 catalytic domain, CyPet-SUMO1-YPet FRET cleavage. inhibition, % at 10 µM;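 active means inhibition at least 30% at 10 µM, raw YFP signal under a set limit, fluorescence ratio 0.5 to 1.5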;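 further: 0% = enzyme with DMSO and 100% = no enzyme wells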
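Assay system: hSENP1 catalytic domain, recombinant. Amount: SENP1 enzyme, 20 pM final. Schedule: 50 min reaction, RT, dark. Technique: FRET, CFP and YFP emission. Control set: no-enzyme wells low, DMSO-plus-enzyme wells high control.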
Platelet DG rel: modulates dense granule release in human platelets | human platelet-rich plasma, SFLLRN dense granule ATP release, luminescence | inhibition, %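 (compounds screened at 7.5 µM in platelet-rich plasma)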 | 300,000 tested, 0.22% active | AID 1663;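 active means mean replicate score, as percent of positive control, at or above 50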
SENP8 confirm: human SENP8 inhibition, confirmed. Recombinant SENP8, Z-RLRGG-aminoluciferin luminescence, 60 min. AID 488912. shares compounds with SENP7 inh. 6,200 tested, 40% active. inhibition, % at 12.5 µM;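 active means mean inhibition across replicates above about 50%, limit read from the data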
SENP6 confirm: human SENP6 inhibition, confirmed | shares compounds with SENP7 inh | 6,200 tested, 58% active | AID 488915 | inhibition, % at 12.5 µM | recombinant SENP6, Z-RLRGG-aminoluciferin luminescence
SENP7 confirm: confirmation of human SENP7 protease inhibitors; shares compounds with SENP7 inh; recombinant SENP7, Z-RLRGG-aminoluciferin luminescence, 40 min; inhibition, % at 12.5 µM; 6,200 tested, 69% active
Casp3 select: selectivity test for SENP inhibitors: human caspase-3 inhibition | purified caspase-3, Z-DEVD-aminoluciferin luminescence, 60 min | inhibition, % at 12.5 µM | AID 488918 | 6,200 tested, 60% active | shares compounds with SENP7 inh;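 active means mean inhibition above about 50%, limit read from the data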;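 further: plate controls were enzyme with DMSO for no effect and wells without caspase-3 for full effect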
SENP luc ctr: interferes with luciferase luminescence in SENP counter-screen; shares compounds with SENP7 inh; Pre-incubated SENP8/Z-RLRGG-aminoluciferin, luciferase luminescence interference; inhibition, % at 12.5 µM; 6,200 tested, 39% active; AID 488919;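 active means mean inhibition above about 50% when retested at one dose, limit read from the data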;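 further: plate controls were DMSO wells with completed reaction for no effect and substrate without enzyme for full effect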
* hit, by the source's call; ? = inconclusive; . = no result shown. The list is not random: actives were taken first. Their share in the collection is about 2.6%.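 How the source made its calls, unless noted: active means mean inhibition above about 50% in the one-dose retest (limit read from the data); inactive means the rest.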

SMILES	SENP8 block-1	SENP7 inh	SENP6 inh	SENP8 block-2	SENP1 FRET inh	Platelet DG rel	SENP8 confirm	SENP6 confirm	SENP7 confirm	Casp3 select	SENP luc ctr
CC(=O)C(c1ccccc1)C(c1ccccc1)C(C)[N+](=O)[O-] (stereo not drawn)	-3	6	2	2	2	4	.	.	.	.	.
Cc1ccc(/C=C/C(=O)Nc2nc3ccccc3[nH]2)cc1	-12	18	4	-22	-1	-9	.	.	.	.	.
NC1CCN(c2c(F)cc3c(=O)c(C(=O)O)cn(C4CC4)c3c2Cl)C1 (stereo not drawn)	-5	67*	-9	-18	1	1	-3	4	-5	-2	-6
CC(=O)Nc1ccc(-c2csc(Nc3cc(C)ccn3)n2)cc1	-13	-2	2	15	4	5	.	.	.	.	.
N/C(=N\OC(=O)c1ccc(Cl)c([N+](=O)[O-])c1)c1ccccn1	7	39	-23	16	5	11	.	.	.	.	.
CC(=O)N(c1ccccc1C)c1ccccc1C	.	.	.	8	2	.	.	.	.	.	.
CC1(C)CC(=O)C(N=Nc2cc(Cl)c(Cl)c(Cl)c2)=C(O)C1	2	3	3	40	2	-3	.	.	.	.	.
CCC(=NCc1ccco1)c1c(C(F)(F)F)[nH]n(-c2nc3ccccc3s2)c1=O	88*	96*	96*	3	-1	-2	73*	70*	90*	90*	81*
Cn1nc(C2CC2)cc1NC(=O)C1(C)CCN1C(=O)Cc1ccc(-c2ccccc2)cc1 (stereo not drawn)	.	.	.	10	2	.	.	.	.	.	.
O=C(Nc1ccc(CSc2ccccc2)cc1)c1ccccc1	12	59*	19	5	0	7	11	12	2	2	0
COC(=O)CCC(=O)OC1(C)C(=O)C2=CN(CCCCO)C(c3ccc(OC)cc3)=CC2=C(Br)C1=O (stereo not drawn)	8	13	47	.	.	0	.	.	.	.	.
Fc1ccc2nc3[nH]c4ccccc4c3nc2c1	47	74*	74*	-211	-58	-4	8	53*	53*	61*	25
Oc1ccc(C=Nc2ccc(N3CCOCC3)cc2)c(O)c1	-23	2	-2	0	39	26	.	.	.	.	.
COc1ccccc1NC(=O)CSc1nc2ccccc2nc1N1CC(C)OC(C)C1 (stereo not drawn)	-12	-15	-4	-173	-5	12	.	.	.	.	.
N#CCC(=O)Nc1nc(-c2ccc3c(c2)OCCO3)cs1	82*	61*	89*	-1	-24	13	53*	67*	89*	68*	40
O=C(/C=C/c1ccccc1Cl)Nc1ccncc1	35	30	62*	25	-1	?	26	21	68*	29	58*
Cc1cccc2cc(/C=N/Nc3ccc(C(=O)O)cc3)c(Cl)nc12	77*	5	83*	-32	-36	4	88*	90*	89*	72*	21
Clc1ccccc1-c1nc(-c2ccccc2)n[nH]1	53*	74*	74*	6	0	-10	-6	57*	85*	62*	66*
O=C(NC(=S)Nc1ccc(S(=O)(=O)Nc2nccs2)cc1)c1ccc(F)cc1	23	1	64*	11	-2	1	36	33	66*	45	52*
Cc1ccc(-c2csc(N/N=C/c3ccco3)n2)cc1	0	6	7	-21	-6	4	.	.	.	.	.
